Measurements pooled from the literature.
Compare with care: the assays were run in different laboratories.
PPO3: PPO3 (Agaricus bisporus, UniProt C7FF04)
OPRK1: Kappa-type opioid receptor (OPRK1, Homo sapiens, UniProt P41145)
SIGMAR1: Sigma non-opioid intracellular receptor 1 (SIGMAR1, Homo sapiens, UniProt Q99720)
CNR1: Cannabinoid receptor 1 (CNR1, Homo sapiens, UniProt P21554)
HRH4: Histamine H4 receptor (HRH4, Homo sapiens, UniProt Q9H3N8)
SPHK1: Sphingosine kinase 1 (SPHK1, Homo sapiens, UniProt Q9NYA1)
SLC10A1: Hepatic sodium/bile acid cotransporter (SLC10A1, Homo sapiens, UniProt Q14973)
HTR2A: 5-hydroxytryptamine receptor 2A (HTR2A, Homo sapiens, UniProt P28223)

CC(=O)Nc1ccc(N=Nc2c(N)nc(N)nc2Cl)cc1
Ki (PPO3; enzyme activity; inhibitor): 7.84 µM

O[C@@H]1[C@H](O)[C@@H]2C[C@@H]2[C@H]1n1cnc2c(NCc3cccc(Cl)c3)nc(C#Cc3ccc(F)c(F)c3)nc21
Ki (OPRK1; cell-free assay): > 10 µM

CC(=O)Nc1ccc(N=Nc2c(N)nc(N)nc2N)cc1
Ki (PPO3; enzyme activity; inhibitor): 4.98 µM

Cn1cc(-c2ccncc2)c(-c2ccc(OCc3ccc4ccccc4n3)cc2)n1
Ki (Vesicular acetylcholine transporter (SLC18A3, Homo sapiens, UniProt Q16572); ligand displacement; radioligand): > 1 µM

CCCn1nc(C(=O)N2CCCCC2)c2c1CCC(NCCc1ccncc1)C2 (centres unmarked)
Ki (SIGMAR1; ligand displacement; radioligand): > 10 µM

CCCC[C@H](NC(=O)[C@H](C)c1c(C)[nH]c2ccc(O)cc12)c1ncc(-c2cc3ccccc3nc2OC)[nH]1
Ki (CNR1; cell-free assay): 7.28 µM

O=C(c1cccc(/N=N/c2cccc(OCCCN3CCCCC3)c2)c1)N1CCCC1
Ki (HRH4; ligand displacement; radioligand): > 10 µM

CCOC(=O)[C@](CC)(CCCS(=O)(=O)CCOCCOCCNC(=O)OC(C)(C)C)NC(=O)c1ccc(C2CC2)c(Cc2ccc(F)cc2)n1
Ki (CNR1; ligand displacement; radioligand; cell membranes): 0.19 µM

CCCn1nc(C(=O)N2CCCCC2)c2c1CCC(N1CCN(Cc3ccc(C#N)cc3)CC1)C2 (centres unmarked)
Ki (SIGMAR1; ligand displacement; radioligand): > 10 µM

N=C(N)N1CCC[C@H]1c1nc(-c2ccc(CCc3ccc(C(F)(F)F)cc3)c(C(F)(F)F)c2)no1
Ki (SPHK1; enzyme activity; inhibitor): 9 µM

CCCc1nc2c(C)cc(-c3nc4ccccc4n3C)cc2n1Cc1ccc(-c2ccccc2C(=O)O)cc1
Ki (SLC10A1; transporter uptake; inhibitor): 60 µM

N=C(N)N1CCC[C@H]1c1nc(-c2ccc(CCC3CCCCC3)c(C(F)(F)F)c2)no1
Ki (SPHK1; enzyme activity; inhibitor): 18 µM

CCCn1nc(C(=O)N2CCCCC2)c2c1CCC(NCCNC(=N)N)C2 (centres unmarked)
Ki (SIGMAR1; ligand displacement; radioligand): > 10 µM

COc1ccccc1N1CCN(C/C=C/CNC(=O)c2cc3cc(OCCOCCF)ccc3[nH]2)CC1
Ki (SIGMAR1; cell-free assay): > 10 µM

COc1ccccc1Oc1c(NS(=O)(=O)c2ccc(C(C)(C)C)cc2)nc(-c2ncccn2)nc1OCCO
Ki (SLC10A1; transporter uptake; inhibitor): 145 µM

Cc1nc2n(c(=O)c1CCN1CCC(C(=O)c3ccc(F)cc3)CC1)CCCC2
Ki (HTR2A; ligand displacement; radioligand; cell membranes): 0.00302 µM

CNC(=O)[C@@]12C[C@@H]1[C@@H](n1cnc3c(NCc4cccc(Cl)c4)nc(C#Cc4ccc(F)cc4)nc31)[C@H](O)[C@@H]2O
Ki (OPRK1; cell-free assay): > 10 µM

O=C1NC(=O)C(c2ccccc2)(c2ccc(OCCCN3CCCCC3)cc2)N1 (centres unmarked)
Ki (HRH4; ligand displacement; radioligand; cell membranes): > 100 µM

CC1Cc2ccccc2N1C(=O)NCCCCN(C)[C@@H]1Cc2cccc3[nH]c(=O)n(c23)C1 (mixture of isomers)
Ki (HTR2A; ligand displacement; radioligand): 3.09 µM

CCCn1nc(C(=O)N2CCCCC2)c2c1CCC(NCc1ccc(N3CCCCC3)cc1)C2 (centres unmarked)
Ki (SIGMAR1; ligand displacement; radioligand): > 10 µM

CNC(=O)[C@@]12C[C@@H]1[C@@H](n1cnc3c(NCCCO)nc(C#Cc4ccc(Cl)s4)nc31)[C@H](O)[C@@H]2O
Ki (OPRK1; cell-free assay): > 10 µM

Cc1nc2n(c(=O)c1CCN)CCCC2
Ki (HTR2A; ligand displacement; radioligand; cell membranes): > 10 µM

CCCNc1nc(C#Cc2ccc(Cl)s2)nc2c1ncn2[C@H]1[C@H](O)[C@H](O)[C@]2(C(=O)NC)C[C@H]12
Ki (OPRK1; cell-free assay): > 10 µM

CN(CCCCNC(=O)c1cc2ccccc2[nH]1)[C@@H]1Cc2cccc3[nH]c(=O)n(c23)C1
Ki (HTR2A; ligand displacement; radioligand): 1.44 µM

Cc1ccc(CN(C)CC(=O)N2CCCN(Cc3ccc(Cl)cc3)CC2)c(Cl)c1
Ki (OPRK1; cell-free assay): 7.59 µM

CNC(=O)[C@@]12C[C@@H]1[C@@H](n1cnc3c(NCc4cccc(Cl)c4)nc(C#Cc4ccccc4)nc31)[C@H](O)[C@@H]2O
Ki (OPRK1; cell-free assay): > 10 µM

O[C@H]1[C@H](n2cnc3c(NC(C4CCCCC4)C4CCCCC4)nc(Cl)nc32)[C@H]2C[C@@]2(CF)[C@H]1O
Ki (HTR2A; ligand displacement; radioligand): 7 µM

Cc1ccc(C(C)C)cc1NC(=O)COC(=O)c1ccc(O)cc1O
Ki (PPO3; enzyme activity; inhibitor): 0.188 µM

CCCn1nc(C(=O)N2CCCCC2)c2c1CCC(Nc1ccc(N3CCCCC3)cc1)C2 (centres unmarked)
Ki (SIGMAR1; ligand displacement; radioligand): > 10 µM

CC[C@H](C)[C@H](NC(=O)[C@H](CCC(=O)O)NC(=O)[C@H](CC(=O)O)NC(=O)CNC(=O)[C@H](CC(C)C)NC(=O)[C@H](CCCNC(=N)N)NC(=O)[C@H](CCCNC(=N)N)NC(=O)[C@H](CC(C)C)NC(=O)CNC(=O)[C@H](CCC(N)=O)NC(=O)[C@@H](NC(=O)[C@H](CCSC)NC(=O)[C@H](Cc1c[nH]c2ccccc12)NC(=O)[C@@H](NC(=O)[C@H](CCC(=O)O)NC(=O)[C@@H]1CCCN1C(=O)[C@H](CCCNC(=N)N)NC(C)=O)[C@@H](C)CC)[C@@H](C)O)C(=O)N[C@@H](CC(N)=O)C(=O)N[C@@H](C)C(=O)N[C@@H](Cc1ccc(O)cc1)C(=O)N[C@@H](Cc1ccc(O)cc1)C(=O)N[C@@H](C)C(=O)N[C@@H](CCCNC(=N)N)C(N)=O
Ki (Bcl-2-like protein 1 (BCL2L1, Homo sapiens, UniProt Q07817); ligand displacement; FP): 2.4 µM

COc1ccc(N=Nc2c(N)nc(N)nc2N)cc1
Ki (PPO3; enzyme activity; inhibitor): 7.63 µM

Cc1nc[nH]c(=O)c1CCN1CCC(c2noc3cc(F)ccc23)CC1
Ki (HTR2A; ligand displacement; radioligand; cell membranes): 0.00186 µM

O=C1c2ccccc2CCN1CCCCN1CCN(c2cccc(Cl)c2Cl)CC1
Ki (HTR2A; ligand displacement; radioligand): 0.039 µM

CCCCN1CCC(COC(=O)c2ccc(N)c(OCF)c2)CC1
Ki (HTR2A; cell-free assay; radioligand): > 10 µM

Cc1ccc(C(C)C)cc1NC(=O)COC(=O)/C=C/c1ccccc1O
Ki (PPO3; enzyme activity; inhibitor): 2.2 µM

CNC(=O)[C@@]12C[C@@H]1[C@@H](n1cnc3c(NC4CC4c4ccccc4)nc(C#Cc4ccccc4)nc31)[C@H](O)[C@@H]2O (mixture of isomers)
Ki (OPRK1; cell-free assay): > 10 µM

CCCn1nc(C(=O)N2CCCCC2)c2c1CCC(NCCCN1CCCC1=O)C2 (centres unmarked)
Ki (SIGMAR1; ligand displacement; radioligand): > 10 µM

O[C@@H]1[C@H](O)[C@@H]2C[C@@H]2[C@H]1n1cnc2c(NCCc3ccccc3)nc(C#Cc3ccccc3Cl)nc21
Ki (OPRK1; cell-free assay): > 10 µM

Nc1nc(N)c(N=Nc2ccc([N+](=O)[O-])cc2)c(Cl)n1
Ki (PPO3; enzyme activity; inhibitor): 6.56 µM

CNC(=O)[C@@]12C[C@@H]1[C@@H](n1cnc3c(NC)nc(C#Cc4ccc(Br)s4)nc31)[C@H](O)[C@@H]2O
Ki (OPRK1; cell-free assay): > 10 µM

COc1ccc2c(ccn2CCCCN2Cc3cc(OC)c(OC)cc3C2)c1
Ki (SIGMAR1; ligand displacement; radioligand; cell membranes): 0.19 µM
